Assay results reported in PMC8593914 (Experimental and Therapeutic Medicine, 2021).
One block for each substance: values may come before it.

Tests used:
kisspeptin = experiment: SPR binding of RFRP-3 to immobilized kisspeptin; set-up: species or system rat; conditions: Biacore T200
In short: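 Kisspeptin at 20 µg/ml in sodium acetate pH 5.5 was coupled to a CM5 chip (5,720 RU). Running buffer was PBS-P: 10 mM phosphate, 2.7 mM KCl, 137 mM NaCl, 0.05% P20, pH […]. Test peptide at 3.125–50 µM went over the detection and reference channels at 4 °C: 60 s injection, 15 µl/min, 15 min dissociation. Regeneration used 10 mM glycine-HCl pH 2.0 for 30 s; kinetic parameters were fitted.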

GnRH neurons = conditions: cited from earlier work
mice = conditions: cited from earlier work
LH and FSH = conditions: Japanese quail; cited from earlier work

direct binding to kisspeptin (in words) (kisspeptin): could bind directly to kisspeptin
Substance: RFamide-related peptide-3 [RFRP-3]
secretion of GnRH and expression and secretion of gonadotropin (GnRH neurons): inhibit the secretion of GnRH via its receptor on GnRH neurons, thus acting on the pituitary system to inhibit the expression and secretion of gonadotropin, LH and FSH

Substance: SIKPSAYLPLRFa [GnIH, gonadotropin-inhibitory hormone]
expression levels of glucose transporter 4 (mice): increased the expression levels of glucose transporter 4
food intake (mice): increased food intake
glucose uptake / glucose transporter 8 expression (mice): reduced glucose uptake by downregulating the expression levels of glucose transporter 8
synthesis of triglycerides in adipose tissue (mice): increased the synthesis of triglycerides in adipose tissue
testosterone synthesis (mice): reduced testosterone synthesis
secretion of LH and FSH (LH and FSH): inhibit the secretion of LH and FSH in the brain of Japanese quail
